In ChEMBL document CHEMBL1159085, “Proteasome inhibition in human breast cancer cells with high catechol-O-methyltransferase activity by green tea polyphenol EGCG analogs” (Bioorg Med Chem, 2010):
Activity calls are given as the source filed them. The calls are words filed in the database; no cut-off is given here.

Key:
MDA-MB-231 [1] = assay: Inhibition of 20S proteasome in human MDA-MB-231 cells assessed as accumulation of proteasome substrate at 50 uM after 22 hrs by Western blot; type: cell-based
Procedure, shortened: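 Intact MDA-MB-231 cells were cultured in RPMI 1640 with 10% FBS and penicillin/streptomycin at 37°C and 5% CO2. They were treated with 50 μM compound for 22 h. Accumulation of ubiquitinated proteins, used as a measure of proteasome substrates, was then detected by Western blotting of cell lysates.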

MDA-MB-231 [2] = assay: Inhibition of chymotrypsin like activity of 20S proteasome in human MDA-MB-231 cells assessed as cleavage of Suc-LLVY-AMC substrate after 2 hrs by fluorogenic assay; type: cell-based
Procedure, shortened: (§1)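 Crude MDA-MB-231 cell extract (5.7 μg) was used as the source of 26S proteasome. It was incubated with compound at a range of concentrations, or with solvent, plus 20 μM Suc-LLVY-AMC in 20 mM Tris-HCl, pH 7.5, for 2 h at 37°C. Chymotrypsin-like activity was read by fluorescence at 355 nm excitation and 460 nm emission.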

MDA-MB-231 [3] = assay: Antiproliferative activity against human MDA-MB-231 cells with high catechol-O-methyltransferase activity at 50 uM after 24 hrs by MTT assay; type: functional
Procedure, shortened: (§2)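 MDA-MB-231 cells were grown in RPMI 1640 with 10% FBS, 100 units/ml penicillin and 100 μg/ml streptomycin at 37°C and 5% CO2. Triplicate wells were exposed to 25 or 50 μM compound for 24 h. MTT (1 mg/ml) was then added for 3 h at 37°C, and the formazan was dissolved in DMSO after the medium was removed.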

MDA-MB-231 [4] = assay: Antiproliferative activity against human MDA-MB-231 cells with high catechol-O-methyltransferase activity at 25 uM after 24 hrs by MTT assay; type: functional; conditions: for inhibition at 25 µM: MDA-MB-231, 24 h; procedure, shortened: as §2
MDA-MB-231 [5] = assay: Antiproliferative activity against human MDA-MB-231 cells at 25 to 50 uM after 24 hrs by MTT assay; type: functional; procedure, shortened: as §2
Oryctolagus cuniculus [6] = species: Oryctolagus cuniculus; assay: Inhibition of chymotrypsin like activity of rabbit 20S proteasome assessed as cleavage of Suc-LLVY-AMC substrate at 50 uM after 2 hrs by fluorogenic assay
Procedure, shortened: (§3)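 Purified rabbit 20S proteasome (35 ng) was incubated with 20 μM Suc-LLVY-AMC in 20 mM Tris-HCl, pH 7.5, with compound at various concentrations or solvent, for 2 h at 37°C. Fluorogenic substrate hydrolysis was then measured at 355 nm excitation and 460 nm emission.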

MDA-MB-231 [7] = assay: Inhibition of chymotrypsin like activity of 20S proteasome in COMT inhibitor 3,5-dinitrocatechol pretreated human MDA-MB-231 cells lysates with high catechol-O-methyltransferase activity assessed as cleavage of Suc-LLVY-AMC substrate at 10 uM after 2 hrs by fluorogenic assay; type: cell-free
Procedure, shortened: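 MDA-MB-231 cell extract (5.7 μg) was pre-treated with 10 μM 3,5-dinitrocatechol for 20 min. Compound and 20 μM Suc-LLVY-AMC were then added in 20 mM Tris-HCl, pH 7.5, and incubated for 2 h at 37°C. AMC release was read by fluorescence at 355 nm excitation and 460 nm emission.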

[8] = (§4) Inhibition of chymotrypsin like activity of rabbit 20S proteasome assessed as cleavage of Suc-LLVY-AMC substrate after 2 hrs by fluorogenic assay; parameters: species or system Oryctolagus cuniculus; procedure, shortened: as §3
MDA-MB-231 [9] = assay: Inhibition of chymotrypsin like activity of 20S proteasome in human MDA-MB-231 cells lysates with high catechol-O-methyltransferase activity assessed as cleavage of Suc-LLVY-AMC substrate at 1 to 10 uM after 2 hrs by fluorogenic assay; type: cell-free; procedure, shortened: as §1
MDA-MB-231 [10] = assay: Inhibition of chymotrypsin like activity of 20S proteasome in human MDA-MB-231 cells lysates with high catechol-O-methyltransferase activity assessed as cleavage of Suc-LLVY-AMC substrate at 10 uM after 2 hrs by fluorogenic assay
Procedure, shortened: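 MDA-MB-231 cell extract (5.7 μg protein) incubated with test agent or solvent and 20 μM Suc-LLVY-AMC in 20 mM Tris–HCl pH 7.5 for 2 h at 37°C. Chymotrypsin-like activity read as AMC fluorescence (ex 355 nm, em 460 nm).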

Oryctolagus cuniculus [11] = species: Oryctolagus cuniculus; assay: as §4; procedure, shortened: as §3
[12] = Inhibition of chymotrypsin like activity of proteasome; type: subcellular

For CC(=O)Oc1cc(OC(C)=O)cc(C(=O)O[C@H]2Cc3ccccc3C[C@H]2OC(=O)c2cc(OC(C)=O)cc(OC(C)=O)c2)c1, the inhibition (MDA-MB-231 [1]) was “Active”, the inhibition (MDA-MB-231 [2]) was “inactive” and the “growth inhibition (GI)” value (MDA-MB-231 [3]) was “Active”. For the same molecule, the inhibition at 50 µM (MDA-MB-231 [3]; MDA-MB-231, 24 h, read-out: INH) was 69%, the “growth inhibition (GI)” value (MDA-MB-231 [4]) was “Active” and the inhibition at 25 µM (MDA-MB-231 [4]) was 69%.

With CC(=O)Oc1cc(OC(C)=O)c2c(c1)O[C@H](c1cc(OC(C)=O)c(OC(C)=O)c(OC(C)=O)c1)[C@H](OC(=O)c1cc(OC(C)=O)c(OC(C)=O)c(OC(C)=O)c1)C2 the inhibition (MDA-MB-231 [2]) was “inactive”, the “growth inhibition (GI)” value (MDA-MB-231 [5]) was 0% and the inhibition at 25 µM (MDA-MB-231 [4]) was 42%.

With O=C(O[C@H]1Cc2ccccc2C[C@H]1O)c1cc(O)c(O)c(O)c1 the inhibition (Oryctolagus cuniculus [6]) was “inactive”.

In the case of O=C(O[C@H]1Cc2ccccc2C[C@H]1OC(=O)c1cc(O)cc(O)c1)c1cc(O)cc(O)c1, the inhibition (MDA-MB-231 [7]) is reported as “Active”, the IC50 [8] is reported as 29000 nM and the inhibition (MDA-MB-231 [9]) is reported as 18%.

With CC(=O)Oc1cc(C(=O)O[C@H]2Cc3ccccc3C[C@H]2OC(C)=O)cc(OC(C)=O)c1OC(C)=O the inhibition (MDA-MB-231 [2]) was “inactive”.

With O=C(O[C@H]1Cc2ccccc2C[C@H]1O)c1cc(O)cc(O)c1 the inhibition (Oryctolagus cuniculus [6]) was “inactive”.

With O=C(O[C@@H]1Cc2c(O)cc(O)cc2O[C@@H]1c1cc(O)c(O)c(O)c1)c1cc(O)c(O)c(O)c1 (stereo in doubt; 1) the inhibition (MDA-MB-231 [7]) was “Active”, the inhibition (MDA-MB-231 [10]) was 22% and the inhibition (Oryctolagus cuniculus [11]) was “Active”.

With CC(=O)Oc1cc(C(=O)O[C@H]2Cc3ccccc3C[C@H]2OC(=O)c2cc(OC(C)=O)c(OC(C)=O)c(OC(C)=O)c2)cc(OC(C)=O)c1OC(C)=O the inhibition (MDA-MB-231 [2]) was “inactive”, the “growth inhibition (GI)” value (MDA-MB-231 [3]) was “Active” and the “growth inhibition (GI)” value (MDA-MB-231 [5]) was 50%. The “growth inhibition (GI)” value (MDA-MB-231 [4]) was “Active” and the inhibition at 25 µM (MDA-MB-231 [4]) was 48%.

For O=C(O[C@@H]1Cc2c(O)cc(O)cc2O[C@@H]1c1cc(O)c(O)c(O)c1)c1cc(O)c(O)c(O)c1 (stereo in doubt; 3) [EPIGALOCATECHIN GALLATE], the IC50 [12] was 170 nM.

Molecule O=C(O[C@@H]1Cc2c(O)cc(O)cc2O[C@@H]1c1cc(O)c(O)c(O)c1)c1cc(O)c(O)c(O)c1 (stereo in doubt; 1) [EPIGALOCATECHIN GALLATE] has an IC50 [12] of 86 nM.

With CC(=O)Oc1cc(OC(C)=O)cc(C(=O)O[C@H]2Cc3ccccc3C[C@H]2OC(C)=O)c1 the inhibition (MDA-MB-231 [2]) was “inactive”.

In the case of O=C(O[C@H]1Cc2ccccc2C[C@H]1OC(=O)c1cc(O)c(O)c(O)c1)c1cc(O)c(O)c(O)c1, the inhibition (MDA-MB-231 [7]) is reported as “Active”, the IC50 [8] is reported as 19000 nM and the IC50 [12] is reported as 340 nM. The inhibition (MDA-MB-231 [9]) was 10%.
